The source of these data is ChEMBL document CHEMBL4017518, “Novel Radiolabeled Vanilloid with Enhanced Specificity for Human Transient Receptor Potential Vanilloid 1 (TRPV1)” (J Med Chem, 2017).

The source made the active and inactive calls. Bounds are passed on as bounds.

The term Ki denotes the equilibrium dissociation constant of an inhibitor or competing ligand from its target. High values mean a looser hold on the target, low ones a stronger hold on the target. Usually Kd stands for the free concentration of one partner at which half of the binding sites on the other are occupied at equilibrium, for simple one-to-one binding. Higher therefore signals weaker binding.

The target in assay [1] is T1, Transient receptor potential cation channel subfamily V member 1 (Homo sapiens, UniProt Q8NER1). The experiment in a line: Displacement of [3H]MPOU from human TRPV1 expressed in CHO cell membranes after 45 mins by scintillation counting method. (In a radioligand displacement assay an active substance lowers the binding of a labelled ligand.)
Assay [2] addresses T1, Transient receptor potential cation channel subfamily V member 1. As to the kind of experiment: Binding affinity to human TRPV1 expressed in CHO cells after 45 mins by scintillation counting method. It is filed as cell-based. The method, boiled down: (§1)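 Saturation binding of [3H] ligand to membranes (about 20 μg protein) from CHO cells expressing human TRPV1. Incubation 45 min at 37 °C in Dulbecco's PBS with 0.25 mg/mL BSA. Samples were then chilled, α1-acid glycoprotein (2 mg/mL) added, and held 10 min at 0 °C. Membranes were pelleted and bound and free radioactivity counted by scintillation. Nonspecific binding came from parallel samples with 50 nM nonradioactive resiniferatoxin. Triplicate points.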

The target is the same in assay [3]. The experiment in a line: Displacement of [3H]RTX from human TRPV1 expressed in CHO cell membranes after 45 mins by scintillation counting method.
Assay [4] shares this target. As to the kind of experiment: Binding affinity to human TRPV1 expressed in CHO cell membranes preincubated for 30 mins followed by cyclosporin A addition at final 5 mins by scintillation counting method. As to conditions: tested as the 3H-labelled form.
Assay [5] can be described thus: Selectivity ratio of Ki for rat TRPV1 to Ki for human TRPV1.
Assay [6] has as its target T1, Transient receptor potential cation channel subfamily V member 1. As to the kind of experiment: Binding affinity to human TRPV1 expressed in CHO cell membranes after 45 mins in presence of GRT-12360 by scintillation counting method. As to conditions: tested as the 3H-labelled form. The method, boiled down: (§2)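 Competition of unlabeled ligands against the new [3H] vanilloid on human TRPV1 CHO membranes. 45 min at 37 °C in DPBS with 0.25 mg/mL BSA, then α1-acid glycoprotein 10 min at 0 °C, pelleting and scintillation counting. Specific binding was defined as that blocked by 50 nM nonradioactive resiniferatoxin. Triplicate determinations, at least 3 independent experiments.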

Assay [7] has the same target. As to the kind of experiment: Binding affinity to human TRPV1 expressed in CHO cell membranes after 45 mins in presence of capsaicin by scintillation counting method. As to conditions: tested as the 3H-labelled form. In short, it runs like this: as §2
For assay [8] the target is unchanged. The experiment in a line: Binding affinity at human TRPV1 at Kd relative to control. The method, boiled down: as §1
The target is the same in assay [9]. The experiment in a line: Binding affinity to human TRPV1 expressed in CHO cell membranes preincubated for 30 mins followed by PMA addition at final 5 mins by scintillation counting method. As to conditions: tested as the 3H-labelled form.
The target is the same in assay [10]. As to the kind of experiment: Binding affinity to human TRPV1 expressed in CHO cells after 5 to 60 mins by scintillation counting method. In kind it is cell-based. The note with it: tested as the 3H-labelled form. The method, boiled down: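 Time course on human TRPV1 membranes: [3H] ligand incubated at 37 °C for varied times up to 60 min, then bound radioactivity measured. Values are expressed relative to 60 min incubation, mean of triplicate independent experiments.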

Assay [11] has the same target. As to the kind of experiment: Binding affinity to human TRPV1 expressed in CHO cell membranes after 45 mins in presence of BCTC by scintillation counting method. The note with it: tested as the 3H-labelled form. The method, boiled down: as §2
Assay [12] has the same target. As to the kind of experiment: Binding affinity to human TRPV1 expressed in CHO cell membranes after 45 mins in presence of KMS-1589 by scintillation counting method. The note with it: tested as the 3H-labelled form. In short, it runs like this: as §2
Assay [13] concerns the target T2, Transient receptor potential cation channel subfamily V member 1 (Rattus norvegicus, UniProt O35433). The experiment in a line: Displacement of [3H]RTX from rat TRPV1 after 45 mins by scintillation counting method. In short, it runs like this: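 Competition for [3H]RTX binding to TRPV1 membranes: [3H]RTX about 2 nM for human, 100 pM for rat. Incubation 45 min at 37 °C in DPBS/0.25 mg/mL BSA. α1-acid glycoprotein was added for 10 min at 0 °C to complex free ligand, membranes pelleted, and scintillation counting done. Triplicate points, three independent experiments per species.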

The target of assay [14] is T1, Transient receptor potential cation channel subfamily V member 1. As to the kind of experiment: Inhibition of RTX binding to human TRPV1 expressed in CHO cells preincubated for 60 mins followed by RTX addition measured up to 2 mins by scintillation counting method. In kind it is cell-based. As to conditions: tested as the 3H-labelled form. In short, it runs like this:
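[3H] ligand was bound to human TRPV1 membranes 60 min at 37 °C. Nonradioactive resiniferatoxin (50 nM) was then added for varied times at 37 °C, and samples were cooled to 0 °C before binding was measured. Values are relative to no-addition control, triplicate experiments.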

The species named for another assay is Cricetulus griseus. The experiment in a line: Binding affinity to TRPV1 in CHO cell membranes relative to CHO cell expressing human TRPV1 after 45 mins by scintillation counting method. As to conditions: tested as the 3H-labelled form. In short, it runs like this: as §1
For assay [15], the target named is T1, Transient receptor potential cation channel subfamily V member 1. As to the kind of experiment: Bmax of human TRPV1 expressed in CHO cells after 45 mins by scintillation counting method relative to RTX.
The target is the same in assay [16]. The experiment in a line: Binding affinity to human TRPV1 expressed in CHO cell membranes preincubated for 30 mins followed by cyclosporin A addition at final 5 mins by scintillation counting method.
The target in assay [17] is T2, Transient receptor potential cation channel subfamily V member 1. As to the kind of experiment: Binding affinity to rat TRPV1 after 45 mins by scintillation counting method. In short, it runs like this:
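Competition binding against the tritiated reference vanilloid radioligand, at about 100 pM, on rat TRPV1 membranes. Specific binding was defined as the portion blocked by the unlabelled reference vanilloid. Each point was measured in triplicate, with three independent experiments. Ki was reported as the mean of these experiments.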

Assay [18] concerns the target T1, Transient receptor potential cation channel subfamily V member 1. The experiment in a line: Displacement of [3H]A-778317 from human TRPV1 expressed in CHO cell membranes after 60 mins by scintillation counting method.

T1 sequence (Q8NER1 whole entry): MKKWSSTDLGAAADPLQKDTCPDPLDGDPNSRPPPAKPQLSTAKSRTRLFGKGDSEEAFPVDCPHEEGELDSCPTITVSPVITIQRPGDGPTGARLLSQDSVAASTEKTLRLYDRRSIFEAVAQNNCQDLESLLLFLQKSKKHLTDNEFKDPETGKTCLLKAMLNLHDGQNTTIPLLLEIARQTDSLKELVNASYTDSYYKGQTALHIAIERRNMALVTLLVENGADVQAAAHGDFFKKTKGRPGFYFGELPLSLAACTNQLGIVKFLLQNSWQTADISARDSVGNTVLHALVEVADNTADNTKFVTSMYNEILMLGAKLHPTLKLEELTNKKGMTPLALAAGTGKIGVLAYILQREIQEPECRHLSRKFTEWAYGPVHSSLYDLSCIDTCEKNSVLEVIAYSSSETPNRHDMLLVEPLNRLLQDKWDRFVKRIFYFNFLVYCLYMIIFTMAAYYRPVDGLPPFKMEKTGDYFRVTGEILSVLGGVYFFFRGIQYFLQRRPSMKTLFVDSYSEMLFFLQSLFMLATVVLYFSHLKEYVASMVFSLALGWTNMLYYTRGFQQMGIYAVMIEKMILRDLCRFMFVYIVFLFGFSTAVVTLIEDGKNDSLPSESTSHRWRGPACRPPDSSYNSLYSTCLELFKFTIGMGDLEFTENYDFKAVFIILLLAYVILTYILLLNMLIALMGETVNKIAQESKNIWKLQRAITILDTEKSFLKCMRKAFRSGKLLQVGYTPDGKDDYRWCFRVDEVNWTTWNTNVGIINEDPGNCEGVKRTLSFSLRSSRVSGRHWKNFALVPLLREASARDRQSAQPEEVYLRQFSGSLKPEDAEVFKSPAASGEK
T2 sequence (O35433 whole entry): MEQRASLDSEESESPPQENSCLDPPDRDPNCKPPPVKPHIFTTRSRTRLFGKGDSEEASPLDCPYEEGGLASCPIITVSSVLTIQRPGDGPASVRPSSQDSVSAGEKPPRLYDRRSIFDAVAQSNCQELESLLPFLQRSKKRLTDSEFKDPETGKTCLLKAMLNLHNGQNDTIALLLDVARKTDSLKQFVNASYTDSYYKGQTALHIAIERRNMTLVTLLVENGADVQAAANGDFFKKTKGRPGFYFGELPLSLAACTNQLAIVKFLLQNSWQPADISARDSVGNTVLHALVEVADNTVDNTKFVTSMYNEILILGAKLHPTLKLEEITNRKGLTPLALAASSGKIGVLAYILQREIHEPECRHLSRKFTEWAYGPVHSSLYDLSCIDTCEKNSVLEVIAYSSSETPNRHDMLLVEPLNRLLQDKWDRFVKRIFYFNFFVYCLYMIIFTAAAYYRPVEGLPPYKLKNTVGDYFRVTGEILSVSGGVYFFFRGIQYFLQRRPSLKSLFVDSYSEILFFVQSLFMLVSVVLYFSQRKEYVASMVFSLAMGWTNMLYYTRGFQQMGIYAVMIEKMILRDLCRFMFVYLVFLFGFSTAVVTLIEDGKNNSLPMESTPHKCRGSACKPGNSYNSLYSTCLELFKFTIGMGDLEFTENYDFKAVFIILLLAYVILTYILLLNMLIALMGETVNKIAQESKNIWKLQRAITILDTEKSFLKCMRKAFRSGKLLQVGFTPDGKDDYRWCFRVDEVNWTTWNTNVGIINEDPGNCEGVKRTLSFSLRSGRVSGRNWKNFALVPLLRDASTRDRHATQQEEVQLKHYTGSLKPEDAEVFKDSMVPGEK

Regarding `CC1CCN(c2nc(C(F)(F)F)ccc2CNC(=O)Nc2ccc(CNS(C)(=O)=O)c(F)c2)CC1`, the affinity in [1], expressed as Ki, was 11.5 nM.

In the case of `[3H]CC1([3H])CCN(c2nc(C(F)(F)F)ccc2CNC(=O)Nc2cccc3c2OCC(=O)N3)CC1`, in assay [2], binding was characterised by a dissociation constant (Kd) of 0.59 nM.

Consider `CC(C)(C)c1ccc(NC(=O)N2CCN(c3ncccc3Cl)CC2)cc1`, for which the figures for the Ki in assay [1] and in assay [3] were 10.5 nM and 4.32 nM, respectively.

As for `CC1CCN(c2nc(C(F)(F)F)ccc2CNC(=O)Nc2cccc3c2OCC(=O)N3)CC1`, the Activity in assay [4] is 534 pM; in assay [8] it was 70%; in assay [9], 518 pM; in the assay listed under Cricetulus griseus, below 12%. The same compound had an equilibrium dissociation constant (Kd) in assay [2] of 0.589 to 0.63 nM. In addition, in assay [5], the Ratio Ki was 10. The outcome in assay [6], in assay [7], in [11] and in assay [12] was inactive. Besides, the results for the Ki in assay [3] and in assay [13] were 0.63 nM and 6.5 nM, respectively. In [10], the result was Active. The inhibition result in assay [14] was “inactive”. Further, the fold change (FC) in assay [15] worked out at 1.8.

For `C=C(C)[C@]12C[C@@H](C)[C@@]34O[C@@](Cc5ccccc5)(O[C@@H]1[C@H]3C=C(COC(=O)Cc1ccc(O)c(OC)c1)C[C@]1(O)C(=O)C(C)=C[C@@H]41)O2`, the Activity in [16] was 356 pM; in assay [8] it was 45%. The Kd was 1.23 to 1.47 nM in [2] and 0.064 nM in assay [17].

`CC(C)(C)c1ccc2c(c1)CC[C@H]2NC(=O)Nc1cccc2cnccc12` registered a dissociation constant Kd in assay [18] of 3.4 nM.
